According to article PMC11094776 (Protein Science : A Publication of the Protein Society, 2024):
One block for each compound: values may come before it. Non-standard residues stand in square brackets, D forms with d. Residues, ends and D or L forms follow the SMILES beside them. No end group written: not given here. *: point of attachment. FITC = O=C1OC2(c3ccc(O)cc3Oc3cc(O)ccc32)c2ccc(NC(=S)*)cc21; βAla = NCCC(=O)O

Assays:
[1] = biological target: MBP‐AAA‐AF9 AHD Q336C/A502C (Homo sapiens, UniProt P42568, A502C/Q361C); assay: Fluorescence polarization direct binding, MBP-AAA-AF9 AHD Q336C/A502C
Method in brief: (§1)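 Fusion protein expressed at 18°C in Rosetta (DE3) cells in TB medium. Cells were lysed by sonication in 50 mM Tris 7.4, 150 mM NaCl, 10% glycerol, 20 mM imidazole, 3 mM TCEP. Protein was captured on Ni-NTA, eluted with a 50–250 mM imidazole gradient, TEV-treated overnight (1:100 w/w), then run on Superdex 200 SEC. Stored at −80°C in 25 mM Tris 7.4, 150 mM NaCl, 1 mM TCEP.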

[2] = biological target: T1, MBP‐GS‐AF9 AHD (Homo sapiens, UniProt P42568); assay: Fluorescence polarization direct binding, MBP-GS-AF9 AHD
T1 sequence (P42568 500-568): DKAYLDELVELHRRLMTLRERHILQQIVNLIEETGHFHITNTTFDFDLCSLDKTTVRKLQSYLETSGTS
Method in brief: as §1

[3] = biological target: T2, MBP‐RITK‐AF9 AHD (Homo sapiens, UniProt P42568); assay: Fluorescence polarization direct binding, MBP-RITK-AF9 AHD
T2 sequence (P42568 500-568): T1 sequence (P42568 500-568)
Method in brief: as §1

[4] = biological target: MBP‐AAAA‐AF9 AHD Q336C/K501C (Homo sapiens, UniProt P42568, Q361C); assay: Fluorescence polarization direct binding, MBP-AAAA-AF9 AHD Q336C/K501C
Method in brief: as §1

[5] = biological target: T3, MBP‐AAA‐AF9 AHD (Homo sapiens, UniProt P42568); assay: Fluorescence polarization direct binding, MBP-AAA-AF9 AHD
T3 sequence (P42568 500-568): T1 sequence (P42568 500-568)

[6] = biological target: T4, MBP‐AAAA‐AF9 AHD (Homo sapiens, UniProt P42568); assay: Fluorescence polarization direct binding, MBP-AAAA-AF9 AHD
T4 sequence (P42568 500-568): T1 sequence (P42568 500-568)

[7] = test system: AF9 AHD; details: cited from earlier work; for interaction sites within the DOT1L sequence: ref Kuntimaddi et al., 2015
[8] = test system: ENL AHD; details: ref Kabra & Bushweller, 2022; cited from earlier work
[9] = biological target: DOT1L (879–888 aa) derived fluorescent labeled peptide; assay: fluorescence polarisation
[10] = biological target: AF4 (761–770 aa) derived fluorescent labeled peptide (UniProt P51825); assay: fluorescence polarisation

Compound: CC[C@H](C)[C@H](NC(=O)[C@H](CCCCN)NC(=O)[C@@H](NC(=O)[C@H](CCSC)NC(=O)[C@H](CC(C)C)NC(=O)CCNC(=O)CCNC(=O)[C@H](CCCCNC(=S)Nc1ccc2c(c1)C(=O)OC21c2ccc(O)cc2Oc2cc(O)ccc21)NC(C)=O)C(C)C)C(=O)N[C@H](C(=O)N[C@@H](CC(C)C)C(=O)N[C@@H](CC(=O)O)C(=O)N[C@@H](CC(C)C)C(=O)N[C@@H](CC(C)C)C(N)=O)[C@@H](C)O [AF4 (761–770 aa)] (Ac-K(FITC)[βAla][βAla]LMVKITLDLL-NH2)
Kd [1]: 3.49 ± 0.18 nM
Kd [2]: 3.7 ± 0.94 nM
Kd [3]: 1.31 ± 0.05 nM
Kd [4]: 1.26 ± 0.11 nM

Compound: CC[C@H](C)[C@H](NC(=O)[C@H](CO)NC(=O)[C@@H](NC(=O)[C@@H]1CCCN1C(=O)[C@H](CC(C)C)NC(=O)CCNC(=O)CCNC(=O)[C@H](CCCCNC(=S)Nc1ccc2c(c1)C(=O)OC21c2ccc(O)cc2Oc2cc(O)ccc21)NC(C)=O)C(C)C)C(=O)N1CCC[C@H]1C(=O)N[C@@H](CC(C)C)C(=O)N[C@@H](C)C(=O)N[C@@H](CO)C(=O)N[C@H](C(N)=O)C(C)C [DOT1L (879–888 aa)] (Ac-K(FITC)[βAla][βAla]LPVSIPLASV-NH2)
Kd [1]: 20.9 ± 2.59 nM
Kd [2]: 17.9 ± 3.49 nM
Kd [3]: 7.86 ± 0.76 nM
Kd [5]: 8.79 ± 0.41 nM
Kd [6]: 15.6 ± 1.93 nM
Kd [4]: 10.7 ± 2.84 nM

Compound: AF4 peptide: AF4 peptide of prior reports (LMVKITLDLL; also: fluorescent label, dye and position not given here)
affinity for AF9 AHD relative to DOT1L peptide ([7]; prior reports, ref Kabra & Bushweller, 2022, Shen et al., 2013): higher affinity

Compound: BCOR peptide (1176–1228): longer BCOR peptide (1176–1228) (TNSSSNHLEDPHYSELTNLKVCIELTGLHPKKQRHLLHLRERWEQQVSAADGK; UniProt Q6W2J9 1176-1228, looked up, fragment)
binding affinity compared with short peptide (1176–1207) ([7]; AF9 AHD, ref Kabra & Bushweller, 2022): higher binding affinity
binding affinity compared with short peptide (1176–1207) [8]: higher binding affinity

Compound: LELQISIVEL [LELQISIVEL (638–647)]
interaction sites within the DOT1L sequence [7]: interaction sites

Compound: LPISIPLSTV [LPISIPLSTV (865–874)]
binding site for the AHD ([7]; mapped 10-amino acid DOT1L peptide, ref Grigsby et al., 2021, Shen et al., 2013): binding site for the AHD

Compound: LPVSIPLASV [LPVSIPLASV (879–888)]
interaction sites within the DOT1L sequence [7]: interaction sites

Kd [9]: 15.6 nM
Compound: MBP‐AAAA‐AF9 AHD (from UniProt P42568 500-568) (domain or fragment)

Kd [10]: 1.26 nM
Kd [9]: 10.7 nM
Compound: MBP‐AAAA‐AF9 AHD Q336C/K501C (from UniProt P42568 500-568) (domain or fragment)

Kd [9]: 8.79 nM
Compound: MBP‐AAA‐AF9 AHD (from UniProt P42568 500-568) (domain or fragment)

Kd [9]: 20.9 nM
Compound: MBP‐AAA‐AF9 AHD Q336C/A502C (from UniProt P42568 500-568) (domain or fragment)

Kd [9]: 17.9 nM
Compound: MBP‐GS‐AF9 AHD (from UniProt P42568 500-568) (domain or fragment)

Kd [10]: 1.31 nM
Kd [9]: 7.86 nM
Compound: MBP‐RITK‐AF9 AHD (from UniProt P42568 500-568) (domain or fragment)
